10 molecules from ChEMBL document CHEMBL1155163, “Deoxyribonucleoside kinases activate nucleoside antibiotics in severely pathogenic bacteria” (Antimicrob Agents Chemother, 2007) can be followed below.

Values after ≈ are worked out from the molar mass of the structure shown. Active and inactive are the calls of the source.

In series [1] the test system is Staphylococcus aureus. Description: Antimicrobial activity against Staphylococcus aureus ATCC 29213 after 20 hrs. Format: functional. The note with it: ATCC 29213, 20 h. In a few lines:
(§1)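 Organisms taken from overnight Columbia blood agar, adjusted to McFarland 0.5 in 0.9% NaCl, diluted a further 10-fold, then spotted on Mueller-Hinton agar containing graded nucleoside analog concentrations. Incubated 20 h at 37°C. MIC is the lowest concentration fully inhibiting growth, judged visually.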

Series [2] relates to Staphylococcus aureus. Description: Antimicrobial activity against Staphylococcus aureus CCM 885 after 20 hrs. Format: functional. The note with it: CCM 885, 20 h. In a few lines: as §1
The subject of series [3] is Streptococcus sp. Nature of the series: Antimicrobial activity against Streptococcus sp. 07941-1 after 20 hrs. The class given is functional. In a few lines:
as §1

The test system of series [4] is Streptococcus sp. Description: Antimicrobial activity against Streptococcus sp. 07706-1 after 20 hrs. The class given is functional. In a few lines: as §1
Series [5] concerns Escherichia coli. Description: Antimicrobial activity against Escherichia coli ATCC 25922 after 20 hrs. Format: functional. The note with it: ATCC 25922, 20 h. In a few lines: as §1
In series [6] the test system is Streptococcus sp. Description: Antimicrobial activity against Streptococcus sp. 07686-2 after 20 hrs. The class given is functional. In a few lines:
as §1

Series [7] has as its system Escherichia coli. Description: Antibacterial activity against […] kinase-deficient Escherichia coli KY895 expressing Streptococcus pyogenes recombinant deoxyadenosine kinase. Format: functional.
For series [8], the system named is Escherichia coli. Nature of the series: Antibacterial activity against […] kinase-deficient Escherichia coli KY895 expressing Staphylococcus aureus recombinant deoxyguanosine kinase. Format: functional, organism-based.
Series [9] concerns Escherichia coli. Nature of the series: Antibacterial activity against […] kinase-deficient Escherichia coli KY895 expressing Staphylococcus aureus recombinant deoxyadenosine kinase. Format: functional.
In series [10] the test system is Streptococcus pyogenes. Nature of the series: Antibacterial activity against 1 x 10^7 CFU Streptococcus pyogenes AP1-infected BALB/c mouse assessed as survival at 100 ug, ip after 5 days. The class given is functional. In a few lines:
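Adult female BALB/c mice (~20 g), six per group, given ip 1 x 10^7 CFU of mid-exponential S. pyogenes AP1 (OD620 0.5, washed, in PBS). 6 h later, ip 100 µg drug or 100 µl PBS. Survival followed at regular intervals. Survivors sacrificed at 5 days. Inoculum checked by blood-agar colony counts.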

Series [11] has as its system Streptococcus pyogenes. Nature of the series: Antibacterial activity against exponentially growing Streptococcus pyogenes AP1 at 0.2 ug/ml after 3 hrs by viable count susceptibility assay. The class given is functional, organism-based. In a few lines: (§2)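 Cells grown overnight in Todd-Hewitt broth at 37°C with 5% CO2, subcultured to OD620 0.4, washed twice and diluted 1,000-fold in 10 mM Tris-HCl pH 7.5, 5 mM glucose, 10% Todd-Hewitt. Stopped with ice-cold buffer; duplicate plating on Todd-Hewitt agar for viable counts.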

The subject of series [12] is Streptococcus pyogenes. Description: Antimicrobial activity against Streptococcus pyogenes AP1 after 20 hrs. Format: functional. The note with it: AP1, 20 h. In a few lines:
as §1

The test system of series [13] is Escherichia coli. Description: Antibacterial activity against […] kinase-deficient Escherichia coli KY895 expressing Streptococcus pyogenes recombinant thymidine kinase. Format: functional.
For series [14], the system named is Escherichia coli. Description: Antibacterial activity against […] kinase-deficient Escherichia coli KY895 expressing Staphylococcus aureus recombinant thymidine kinase. Format: functional.
For series [15], the system named is Streptococcus pyogenes. Nature of the series: Antibacterial activity against 2.5 x 10^6 CFU Streptococcus pyogenes AP1-infected BALB/c mouse assessed as protection against bacterial dissemination in spleen at 100 ug, ip administered 6 hrs after bacterial infection and measured after 24 hrs postinfection. Format: functional, organism-based.
For series [16], the system named is Staphylococcus aureus. Nature of the series: Antibacterial activity against exponentially growing Staphylococcus aureus ATCC 29213 at 0.002 ug/ml after 3 hrs by viable count susceptibility assay. The class given is functional, organism-based. In a few lines:
as §2

Substrate in series [17]: Nc1ccn([C@@H]2O[C@H](CO)[C@@H](O)C2(F)F)c(=O)n1
Nature of the series: (§3) Ratio of kcat to Km for Staphylococcus aureus CCM 885 recombinant deoxyadenosine kinase. In a few lines: (§4)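 Recombinant S. aureus kinase cut from a GST fusion (pGEX-2T, E. coli BL21) by thrombin. Initial velocities taken from four time samples in a DE-81 filter-paper assay with tritiated substrates at varied concentrations. Fits by nonlinear regression to Michaelis-Menten, or to the substrate-inhibition equation where needed.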

Substrate in series [18]: Nc1ncnc2c1ncn2[C@H]1C[C@H](O)[C@@H](CO)O1
The series is described as §3. In a few lines:
as §4

Substrate in series [19]: Nc1ccn([C@H]2C[C@H](O)[C@@H](CO)O2)c(=O)n1
Described as §3. In a few lines:
as §4

Substrate in series [20]: Nc1ccn([C@@H]2O[C@H](CO)[C@@H](O)C2(F)F)c(=O)n1
Nature of the series: (§5) Activity of Staphylococcus aureus CCM 885 recombinant deoxyadenosine kinase. In a few lines:
as §4

Substrate in series [21]: Nc1ncnc2c1ncn2[C@H]1C[C@H](O)[C@@H](CO)O1
The series is described as §5. In a few lines: as §4

Substrate in series [22]: Nc1ccn([C@H]2C[C@H](O)[C@@H](CO)O2)c(=O)n1
The description is as §5. In a few lines: as §4

Substrate in series [23]: Nc1nc(O)c2ncn([C@H]3C[C@H](O)[C@@H](CO)O3)c2n1
Description: Activity of Staphylococcus aureus CCM 885 recombinant deoxyguanosine kinase. In a few lines:
as §4

Substrate in series [24]: Nc1nc(O)c2ncn([C@H]3C[C@H](O)[C@@H](CO)O3)c2n1
Nature of the series: Ratio of kcat to Km for Staphylococcus aureus CCM 885 recombinant deoxyguanosine kinase. In a few lines:
as §4

Substrate in series [25]: Cc1cn([C@H]2C[C@H](N=[N+]=[N-])[C@@H](CO)O2)c(=O)[nH]c1=O
Nature of the series: (§6) Ratio of kcat to Km for Staphylococcus aureus CCM 885 recombinant thymidine kinase. In a few lines: (§7)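 GST-fused SaTK expressed in E. coli BL21 (100 µM IPTG, 6 h at 25°C), purified on glutathione-Sepharose and cleaved from GST with thrombin. Initial velocities from four time samples, DE-81 filter-paper assay with tritium-labeled deoxyribonucleoside substrates at various concentrations. Michaelis-Menten nonlinear regression.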

Substrate in series [26]: Cc1cn([C@H]2C[C@H](O)[C@@H](CO)O2)c(=O)[nH]c1=O
Described as §6. In a few lines:
as §7

Substrate in series [27]: Cc1cn([C@H]2C[C@H](N=[N+]=[N-])[C@@H](CO)O2)c(=O)[nH]c1=O
Nature of the series: (§8) Activity of Staphylococcus aureus CCM 885 recombinant thymidine kinase. In a few lines:
as §7

Substrate in series [28]: Cc1cn([C@H]2C[C@H](O)[C@@H](CO)O2)c(=O)[nH]c1=O
The description is as §8. In a few lines: as §7

As usually defined, the MIC is the smallest concentration in the dilution series that meets the test's criterion for growth inhibition. As for `Nc1nc(Cl)nc2c1ncn2[C@H]1C[C@H](O)[C@@H](CO)O1` [CLADRIBINE], the MIC was greater than 100 µM in series [1]; greater than 100 µM in series [2]; 100 µM (≈ 28.6 µg/mL) in series [3]; 100 µM (≈ 28.6 µg/mL) in series [4]; greater than 100 µM in series [5]; 100 µM (≈ 28.6 µg/mL) in series [6].
For the molecule `Nc1ccn([C@@H]2O[C@H](CO)[C@@H](O)[C@@H]2O)c(=O)n1` [CYTARABINE], the MIC in [1], in [2], in [3], in [4], in series [5] and in series [6] was greater than 1000 µM throughout.
Turning to `CCc1cn([C@H]2C[C@H](O)[C@@H](CO)O2)c(=O)[nH]c1=O` [EDOXUDINE], the MIC in [1], in [2], in series [3], in series [4], in series [5] and in series [6] was greater than 316 µM throughout.
Turning to `O=c1[nH]c(=O)n([C@H]2C[C@H](O)[C@@H](CO)O2)cc1F` [FLOXURIDINE], the MIC in series [1] amounted to 0.01 µM (≈ 0.00246 µg/mL); in [2] it was 0.00316 µM (≈ 0.000778 µg/mL); in series [3] it was 0.1 µM (≈ 0.0246 µg/mL); in [4] it was 0.316 µM (≈ 0.0778 µg/mL); in series [5], 1 µM (≈ 0.246 µg/mL); in series [6] it was 10 µM (≈ 2.46 µg/mL).
As for `Nc1nc(F)nc2c1ncn2[C@@H]1O[C@H](CO)[C@@H](O)[C@@H]1O` [FLUDARABINE], the MIC in series [1], in series [2], in series [3], in series [4], in series [5] and in series [6] was greater than 100 µM throughout.
Consider `Nc1ccn([C@@H]2O[C@H](CO)[C@@H](O)C2(F)F)c(=O)n1` [GEMCITABINE], for which the MIC in [1] is 0.1 µM (≈ 0.0263 µg/mL); in series [2], 0.1 µM (≈ 0.0263 µg/mL); in series [7] it was 0.0316 µM; in [9], 0.001 µM; in series [3], 0.01 µM (≈ 0.00263 µg/mL); in series [12], 0.1 µM (≈ 0.0263 µg/mL). The MIC in series [4] is 0.0316 µM (≈ 0.00832 µg/mL); in series [5] it was greater than 1000 µM; in series [6], 0.1 µM (≈ 0.0263 µg/mL). For the same molecule, the result in series [8], in series [13] and in [14] was inactive. In addition, in series [10], the Activity came out at 83%. In addition, the result in series [11], in [15] and in [16] was Active.
Turning to `Cc1cn([C@H]2C[C@H](N=[N+]=[N-])[C@@H](CO)O2)c(=O)[nH]c1=O` [ZIDOVUDINE], the MIC in series [1] is greater than 316 µM; in series [2], greater than 316 µM; in [3], 316 µM (≈ 84.4 µg/mL); in [13], 0.01 µM; in series [4], greater than 316 µM; in series [5], 10 µM (≈ 2.67 µg/mL). Besides, the MIC in [6] was greater than 316 µM; in series [14] it was 0.0316 µM. The outcome in series [7], in series [8] and in [9] was inactive.

B1: Deoxyadenosine kinase (Staphylococcus aureus), Q0H0H0 (protein)
chain: MNNYGIPQNAIITIAGTVGVGKSTLTQALADKLNFKTSFENVEHNPYLDKFYSDFERWSFHLQIYFLAERFKEQKRMFEYGGGFVQDRSIYEDVDIFAKMHEEEGTMSKEDFKTYSDLFNAMVMTPYFPKPDVMIYLECNYDEVIDRIIERGREMEINTDPEYWKKLFKRYDDWINSFNACPVVRININEYDIHKDPESLNPMINKIARIIQTYRQVDTR
For orientation: Km means the substrate concentration at which the rate is half of its maximum. Usually kcat stands for the maximal rate divided by the concentration of active sites. As for B1, the kcat/Km in series [17] worked out at 9.81 ×10² /M/s; in [18], 6.22 ×10⁴ /M/s; in series [19], 1.62 ×10⁴ /M/s. In addition, the figures for the Km in series [20], in series [21] and in series [22] were 192 µM, 29.2 µM and 34.4 µM, respectively. The Vmax in series [20] came out at 0.43 U/mg; in series [21] it was 4.1 U/mg; in [22] it was 1.3 U/mg. In addition, the kcat in series [20] was 0.19 s⁻¹; in series [21], 1.82 s⁻¹; in [22] it was 0.56 s⁻¹.

B2: Deoxyguanosine kinase (Staphylococcus aureus), Q0H0G8 (protein)
chain: MNKPFIAIEGPIGVGKSSLAHKLSQTLDFYEEKEIITENPFLSDFYEDISKWSFQTEMFFLCNRYKQFQDVTQLNQGVVSDYHIHKNKIFAKNTLSSVEFQKFSKIYDILTEDMIMPNMIIFLDADLDVLKSRIAKRNRSFEHQIEDEYLLKLKKDYREYYESLQSNGSNVVLIDTTSIDFLKNEQDYEDILHIILPMIGDITNE
Turning to B2, in series [23], the Km was found to be 1.1 µM, the Vmax turned out to be 1.4 U/mg and the kcat is 0.57 s⁻¹. The kcat/Km in [24] came to 5.17 ×10⁵ /M/s.

B3: Thymidine kinase (Staphylococcus aureus), Q0H0G9 (protein)
chain: MYETYHSGWIECITGSMFSGKSEELIRRLRRGIYAKQKVVVFKPAIDDRYHKEKVVSHNGNAIEAINISKASEIMTHDLTNVDVIGIDEVQFFDDEIVSIVEKLSADGHRVIVAGLDMDFRGEPFEPMPKLMAVSEQVTKLQAVCAVCGSSSSRTQRLINGKPAKIDDPIILVGANESYEPRCRAHHIVAPSDNNKEEL
As to B3, the kcat/Km in series [25] turned out to be 1.29 ×10⁵ /M/s; in series [26], 1.6 ×10⁵ /M/s. The Km in series [27] came out at 11.6 µM; in [28], 2.8 µM. For the same molecule, the values for the Vmax in series [27] and in series [28] were 4 U/mg and 1.2 U/mg, respectively. The kcat in [27] worked out at 1.48 s⁻¹; in series [28], 0.44 s⁻¹.
